pKi: −log10 of the molar value.
Tests used:
Assay in all cases: stopped-flow CO2 hydration assay
Assay type in all cases: biochemical
hCA VI = hCA VI (Homo sapiens, UniProt P23280)
How it was run: (§1)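 Enzyme-catalysed CO2 hydration was followed by stopped-flow at 557 nm with 0.2 mM phenol red in 20 mM HEPES pH 7.5 and 20 mM Na2SO4. Initial rates were taken over 10–100 s at five CO2 levels (1.7–17 mM). Enzyme was preincubated 15 min at room temperature with six inhibitor concentrations (100 µM–0.1 nM). Uncatalysed rate was subtracted; Ki came from nonlinear least squares, mean of ≥3 determinations.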

hCA VB = hCA VB (Homo sapiens, UniProt Q9Y2D0)
How it was run: as §1

hCA VA = hCA VA (Homo sapiens, UniProt P35218)
How it was run: as §1

mCA XV = target: T1, mCA XV (Mus musculus, UniProt Q99N23)
T1 sequence (Q99N23 19-324): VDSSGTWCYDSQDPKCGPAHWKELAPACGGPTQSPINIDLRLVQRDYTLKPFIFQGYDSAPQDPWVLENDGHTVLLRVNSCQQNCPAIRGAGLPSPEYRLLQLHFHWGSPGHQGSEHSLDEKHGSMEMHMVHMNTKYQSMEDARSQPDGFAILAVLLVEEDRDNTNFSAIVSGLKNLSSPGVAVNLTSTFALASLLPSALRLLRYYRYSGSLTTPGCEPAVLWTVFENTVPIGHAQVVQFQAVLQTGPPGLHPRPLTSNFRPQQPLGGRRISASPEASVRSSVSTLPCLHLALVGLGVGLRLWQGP
How it was run: as §1

hCA IX = hCA IX (Homo sapiens, UniProt Q16790)
How it was run: as §1

hCA XII = hCA XII (Homo sapiens, UniProt O43570)
How it was run: as §1

hCA XIII = hCA XIII (Homo sapiens, UniProt Q8N1Q1)
How it was run: as §1

hCA I = hCA I (Homo sapiens, UniProt P00915)
How it was run: as §1

hCA IV = hCA IV (Homo sapiens, UniProt P22748)
How it was run: as §1

hCA III = hCA III (Homo sapiens, UniProt P07451)
How it was run: as §1

hCA VII = hCA VII (Homo sapiens, UniProt P43166)
How it was run: as §1

hCA II = hCA II (Homo sapiens, UniProt P00918)
How it was run: as §1

Sequence of hCA XIII (Q8N1Q1 whole entry): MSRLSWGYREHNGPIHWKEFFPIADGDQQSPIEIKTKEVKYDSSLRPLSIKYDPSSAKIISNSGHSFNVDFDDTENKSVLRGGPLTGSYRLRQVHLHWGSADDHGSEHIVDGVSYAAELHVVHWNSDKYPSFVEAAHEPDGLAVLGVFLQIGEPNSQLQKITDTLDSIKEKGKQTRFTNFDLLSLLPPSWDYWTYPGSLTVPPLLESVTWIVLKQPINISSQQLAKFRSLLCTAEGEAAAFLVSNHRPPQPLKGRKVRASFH
Sequence of hCA VI (P23280 18-308): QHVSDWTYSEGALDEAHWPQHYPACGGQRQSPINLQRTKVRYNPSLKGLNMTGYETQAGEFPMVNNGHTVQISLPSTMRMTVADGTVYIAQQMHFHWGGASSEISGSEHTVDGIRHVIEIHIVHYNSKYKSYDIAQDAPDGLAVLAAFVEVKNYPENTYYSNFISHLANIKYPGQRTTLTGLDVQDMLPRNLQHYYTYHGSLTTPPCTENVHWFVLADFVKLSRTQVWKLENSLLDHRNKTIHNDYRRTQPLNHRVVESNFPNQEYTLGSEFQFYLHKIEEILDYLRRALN
Sequence of hCA VA (P35218 39-305): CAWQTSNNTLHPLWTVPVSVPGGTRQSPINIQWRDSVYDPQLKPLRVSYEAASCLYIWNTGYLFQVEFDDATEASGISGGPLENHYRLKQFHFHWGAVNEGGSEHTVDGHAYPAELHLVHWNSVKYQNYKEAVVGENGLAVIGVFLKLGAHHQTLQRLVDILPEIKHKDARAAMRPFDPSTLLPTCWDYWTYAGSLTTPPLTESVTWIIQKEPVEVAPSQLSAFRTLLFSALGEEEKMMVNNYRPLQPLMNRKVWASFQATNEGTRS
Sequence of hCA XII (O43570 25-354): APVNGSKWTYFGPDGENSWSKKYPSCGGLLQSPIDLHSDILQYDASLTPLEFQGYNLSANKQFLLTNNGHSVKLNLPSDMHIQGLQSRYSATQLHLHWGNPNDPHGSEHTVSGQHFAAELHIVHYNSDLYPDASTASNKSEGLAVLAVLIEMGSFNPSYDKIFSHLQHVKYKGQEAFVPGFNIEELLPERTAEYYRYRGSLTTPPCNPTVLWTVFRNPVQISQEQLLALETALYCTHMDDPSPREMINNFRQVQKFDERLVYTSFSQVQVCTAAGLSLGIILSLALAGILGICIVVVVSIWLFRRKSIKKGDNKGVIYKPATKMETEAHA
Sequence of hCA III (P07451 2-260): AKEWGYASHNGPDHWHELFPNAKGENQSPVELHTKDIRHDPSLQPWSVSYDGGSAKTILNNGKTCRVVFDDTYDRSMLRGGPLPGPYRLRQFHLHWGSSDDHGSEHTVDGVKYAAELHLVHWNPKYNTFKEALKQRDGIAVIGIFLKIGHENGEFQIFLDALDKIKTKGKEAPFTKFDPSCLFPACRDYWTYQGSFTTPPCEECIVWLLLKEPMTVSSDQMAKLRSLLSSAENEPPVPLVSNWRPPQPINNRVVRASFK
Sequence of hCA I (P00915 2-261): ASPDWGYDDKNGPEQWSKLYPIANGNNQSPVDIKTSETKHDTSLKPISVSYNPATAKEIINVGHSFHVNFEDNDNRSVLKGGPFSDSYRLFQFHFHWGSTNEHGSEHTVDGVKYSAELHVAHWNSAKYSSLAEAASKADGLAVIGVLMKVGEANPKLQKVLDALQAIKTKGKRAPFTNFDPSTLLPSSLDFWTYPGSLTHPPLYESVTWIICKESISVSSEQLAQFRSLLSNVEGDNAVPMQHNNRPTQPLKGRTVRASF
Sequence of hCA VII (P43166 whole entry): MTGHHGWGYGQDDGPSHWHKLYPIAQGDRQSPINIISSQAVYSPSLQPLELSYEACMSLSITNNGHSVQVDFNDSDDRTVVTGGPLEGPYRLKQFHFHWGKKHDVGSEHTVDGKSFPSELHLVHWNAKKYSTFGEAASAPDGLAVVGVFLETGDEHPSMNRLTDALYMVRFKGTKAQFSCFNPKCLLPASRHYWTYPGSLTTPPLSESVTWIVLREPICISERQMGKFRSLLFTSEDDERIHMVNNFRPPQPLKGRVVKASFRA
Sequence of hCA IV (P22748 19-284): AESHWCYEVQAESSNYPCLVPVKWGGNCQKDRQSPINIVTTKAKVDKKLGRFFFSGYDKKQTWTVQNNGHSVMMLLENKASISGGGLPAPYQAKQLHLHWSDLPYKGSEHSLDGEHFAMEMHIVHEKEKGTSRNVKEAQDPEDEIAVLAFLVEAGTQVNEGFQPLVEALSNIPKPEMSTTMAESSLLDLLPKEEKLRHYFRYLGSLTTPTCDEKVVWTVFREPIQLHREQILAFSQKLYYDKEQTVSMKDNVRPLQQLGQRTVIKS
Sequence of hCA VB (Q9Y2D0 34-317): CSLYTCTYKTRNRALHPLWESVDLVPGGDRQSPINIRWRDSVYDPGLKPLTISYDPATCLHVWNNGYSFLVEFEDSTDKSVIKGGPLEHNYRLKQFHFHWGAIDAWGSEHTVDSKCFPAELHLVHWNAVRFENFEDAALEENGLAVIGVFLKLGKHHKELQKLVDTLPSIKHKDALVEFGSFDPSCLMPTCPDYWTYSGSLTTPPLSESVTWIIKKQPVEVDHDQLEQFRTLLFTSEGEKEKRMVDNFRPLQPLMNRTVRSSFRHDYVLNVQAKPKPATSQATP

pKi (hCA VI) | pKi (hCA VB) | pKi (hCA VA) | pKi (mCA XV) | pKi (hCA IX) | pKi (hCA XII) | pKi (hCA XIII) | pKi (hCA I) | pKi (hCA IV) | pKi (hCA III) | pKi (hCA VII) | pKi (hCA II) | SMILES
5.46 | 5.37 | 5.34 | 5.55 | 5.02 | 5.40 | 4.98 | 5.04 | 5.37 | 5.02 | 5.47 | 5.44 | Cc1occc(=O)c1O [compound 1, maltol]
5.49 | 5.40 | 5.38 | – | 5.00 | 5.35 | 4.98 | 5.08 | 5.34 | 5.08 | 5.44 | 5.40 | Cc1occc(=S)c1O [compound 2, thiomaltol]
5.44 | 5.42 | 5.40 | 5.33 | 5.04 | 5.32 | 4.97 | 5.03 | 5.36 | 5.12 | 5.44 | 5.39 | On1ccccc1=S [compound 4, 1,2-HOPTO]

Source: article PMC3019337 (ChemMedChem, 2010)
